An excerpt weighted towards active compounds, which were near 2.4% of everything screened.
S1P4 antagonist – S1P4 receptor antagonists, primary screen, cell-based; Sphingosine 1-phosphate receptor 4 (Homo sapiens), O95977; hit rate 0.26% among 220,000; inhibition, % at 4.98 µM; S1P4-expressing cells, antagonist mode, reporter read-out; in the data active means inhibition above about 29%;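 further: 0% = wells stimulated with agonist and 100% = vehicle wells without agonist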
NPY-Y1 PAM-ag – NPY-Y1 receptor potentiators or agonists, primary screen, cell-based; Neuropeptide Y receptor type 1 (Homo sapiens), P25929; NPY-Y1 expressing cells, potentiator/agonist activation; activation, % at 3.6 µM; hit rate 0.37% among 220,000; in the data active means activation above about 33%, passing the limit was not always enough;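 further: cells stimulated with NPY at EC10 then isoproterenol at EC100; 0% = low agonist plus stimulus and 100% = saturating agonist plus stimulus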
Target sequence (P25929 whole entry, looked up): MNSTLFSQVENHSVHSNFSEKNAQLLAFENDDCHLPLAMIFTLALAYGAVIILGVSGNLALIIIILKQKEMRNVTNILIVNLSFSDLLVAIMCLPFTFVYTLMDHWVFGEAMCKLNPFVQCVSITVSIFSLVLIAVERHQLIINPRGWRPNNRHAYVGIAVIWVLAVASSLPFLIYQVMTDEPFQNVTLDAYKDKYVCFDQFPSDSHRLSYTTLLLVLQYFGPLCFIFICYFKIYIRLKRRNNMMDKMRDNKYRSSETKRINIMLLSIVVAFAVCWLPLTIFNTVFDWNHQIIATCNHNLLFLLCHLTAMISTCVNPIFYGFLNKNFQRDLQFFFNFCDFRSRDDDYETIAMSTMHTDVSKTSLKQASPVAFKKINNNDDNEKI
NPY-Y1 antag – NPY-Y1 receptor antagonists, primary screen, cell-based; hit rate 1% among 200,000; inhibition, % at 3.6 µM; HEK293-CNG Y1 cells, membrane potential fluorescence; NPY at EC95, then isoproterenol; Neuropeptide Y receptor type 1 (Homo sapiens), P25929;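 active means inhibition above the campaign mean inhibition of all tested compounds plus 3 SD, cut at about 20% in these data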;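 further: 0% = DMSO wells given NPY plus isoproterenol and 100% = isoproterenol alone without NPY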
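material = HEK293 cells with Y1 receptor plus CNG channel | also added = NPY 25 nM then isoproterenol 1 µM plus Ro 20-1724 25 µM | schedule = dye 3 h, compound 60 min room temperature, stimulation 45 min | measured by = membrane potential fluorescence | benchmarks = high control isoproterenol alone, low control NPY with isoproterenol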
S1P4 agonist – S1P4 receptor agonists, primary screen, cell-based; S1P4-expressing cell line, agonist reporter assay; activation, % at 4.98 µM; AID 1509, 2009; hit rate 0.35% among 220,000; Sphingosine 1-phosphate receptor 4 (Homo sapiens), O95977; in the data active means activation above about 11%;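 further: 0% = DMSO vehicle and 100% = reference agonist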
NPY-Y2 PAM-ag – NPY-Y2 potentiators or agonists, primary screen, cell-based | hit rate 0.45% among 220,000 | AID 1359, 2008 | activation, % at 3.6 µM | cells expressing NPY-Y2, potentiator/agonist read-out; in the data active means activation above about 27%;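 further: cells stimulated with NPY near EC25 plus isoproterenol at EC100; 0% = vehicle plus submaximal agonist and 100% = vehicle plus saturating agonist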
NPY Y2 blocker – NPY-Y2 receptor antagonists, primary screen, cell-based; Neuropeptide Y receptor type 2 (Homo sapiens), P49146; NPY-Y2 expressing cells, antagonist mode; inhibition, % at 2.7 µM; hit rate 0.99% among 140,000; AID 793, 2007;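 further: 0% = vehicle with agonist challenge and 100% = reference antagonist with challenge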
NPY1 antag ctr – NPY-Y1 receptor antagonists, selectivity check, counter-screen for NPY-Y2 antagonist project, cell-based; shares compounds with NPY Y2 blocker; cell-based NPY-Y1 antagonism counterscreen; inhibition, % at 3.6 µM; hit rate 19% among 710; in the data active means inhibition above about 20%;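 further: cells challenged with NPY then isoproterenol with cAMP sensed through a CNG channel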
NPY-Y2 ant conf – NPY-Y2 receptor antagonists, retest of hits, confirmation, HEK293-CNG cells, membrane potential fluorescence, triplicate; shares compounds with NPY Y2 blocker; HEK293 NPY-Y2 CNG channel; inhibition, % at 2.8 µM; hit rate 32% among 710; AID 1257, 2008;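 active means mean inhibition of triplicate wells above the hit cutoff set in the primary screen, cut at about 17% in these data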;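 further: 0% = DMSO with NPY challenge and 100% = BIIE0246 high control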
NPY1 antag conf – NPY-Y1 receptor antagonists, retest of hits, confirmation, HEK293-CNG cells, membrane potential fluorescence, triplicate | shares compounds with NPY-Y1 antag | cAMP; NPY challenge against isoproterenol-raised cAMP | inhibition, % at 3.6 µM | hit rate 21% among 1,200; in the data active means inhibition above about 20%;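 further: 0% = vehicle with agonist plus stimulus and 100% = stimulus alone without agonist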
NPY2 antag ctr – NPY-Y2 receptor antagonists, selectivity check, confirmation, counter-screen for NPY-Y1 antagonist project, HEK293-CNG cells, membrane potential fluorescence, triplicate; shares compounds with NPY-Y1 antag; antagonism; cells given NPY, then isoproterenol; inhibition, % at 3.6 µM; hit rate 28% among 1,200; AID 1255, 2008;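 further: 0% = DMSO with agonist challenge and 100% = reference antagonist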
NPY-Y2 pot conf – NPY-Y2 potentiators or agonists, confirmation, cell-based; shares compounds with NPY-Y2 PAM-ag; cell-based NPY-Y2 potentiator/agonist assay; activation, % at 3.6 µM; hit rate 20% among 450; AID 1539, 2009; in the data active means activation above about 33%
NPY-Y1 potentiator – NPY-Y1 potentiators or agonists, counter-screen for NPY-Y2 potentiator project, cell-based, fluorescence; shares compounds with NPY-Y2 PAM-ag; activation, % at 3.6 µM; AID 1651, 2009; Y1 HEK293-CNG cells, membrane potential fluorescence; hit rate 20% among 450; in the data active means activation above about 45%;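 further: cells stimulated with submaximal NPY then isoproterenol with phosphodiesterase inhibitor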
NPY-Y1 agonist 2 – NPY-Y1 direct agonists, selectivity assay for NPY-Y2 potentiator project, cell-based, fluorescence | shares compounds with NPY-Y2 PAM-ag | HEK293 Y1-CNGC, membrane potential fluorescence, agonism | activation, % at 3.6 µM | hit rate 37% among 450;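 active means activation above the mean of DMSO-only control wells plus 3 SD, cut at about 18% in these data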;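 further: cells stimulated with 1 µM isoproterenol plus the PDE inhibitor Ro 20-1724; 0% = isoproterenol with DMSO and no NPY and 100% = 40 nM NPY; Y1 agonists lower the membrane potential dye signal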
CNGC inh – CNGC cAMP sensor activity inhibitors, counter-screen for NPY-Y2 potentiator project, cell-based, HEK293-CNG parental, membrane potential fluorescence | shares compounds with NPY-Y2 PAM-ag | isoproterenol cAMP | inhibition, % at 3.6 µM | hit rate 32% among 450;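 active means inhibition above the control-well mean plus 3 SD of those wells, cut at about 22% in these data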;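 further: 0% = DMSO with isoproterenol and 100% = DMSO without isoproterenol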
Y2 agonist ctr – NPY-Y2 direct agonists, counter-screen for NPY-Y2 potentiator project, cell-based, fluorescence; HEK293 Y2/CNGC cells, membrane potential fluorescence, agonist mode; activation, % at 3.6 µM; hit rate 56% among 450; shares compounds with NPY-Y2 PAM-ag;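 active means activation above the mean of solvent-only control wells plus 3 SD, cut at about 10% in these data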;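 further: cells stimulated by isoproterenol with no NPY added so direct agonism is tested; 0% = DMSO with isoproterenol alone and 100% = NPY at EC100 plus isoproterenol; agonism lowers probe fluorescence through less cAMP and CNG channel opening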
S1P4 antag cf – S1P4 receptor antagonists, human, confirmation, cell-based; shares compounds with S1P4 antagonist; S1P4-expressing cell line, antagonist mode, reporter read-out; inhibition, % at 4.98 µM; hit rate 71% among 520; AID 1524, 2009; in the data active means inhibition above about 30%
S1P1 antag – S1P1 receptor antagonists, human, counter-screen for S1P4 antagonist project, cell-based | inhibition, % at 4.98 µM | AID 1564, 2009 | hit rate 37% among 520 | shares compounds with S1P4 antagonist | cell-based S1P1 antagonist counterscreen, inhibition; in the data active means inhibition above about 40%;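 further: receptor stimulated with S1P near its EC80; 0% = agonist stimulated wells and 100% = vehicle only wells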
Starred values were filed as active, the others as inactive; nt = no result shown. Unless noted, no stated cut-off is given here; in the data, active means inhibition above about 17%; inactive means the rest.

SMILES	S1P4 antagonist	NPY-Y1 PAM-ag	NPY-Y1 antag	S1P4 agonist	NPY-Y2 PAM-ag	NPY Y2 blocker	NPY1 antag conf	NPY2 antag ctr	others
CCN(CC)CCCNC(=O)c1c(O)c2ccccc2n(Cc2ccccc2)c1=O	0	-49	20*	1	-41	15	16	26*
CN1CCN(c2ccc([N+](=O)[O-])cc2Cl)CC1	-9	8	3	2	12	nt	nt	nt
C/C1=C\[C@@H](C)C/C=C/[C@H]2[C@@H]3O[C@]3(C)[C@@H](C)[C@H]3[C@H](Cc4c[nH]c5ccccc45)NC(=O)[C@]32C(=O)/C=C/C(=O)[C@@H]1O	33*	11	40*	-1	39*	nt	35*	7	NPY-Y2 pot conf=5;NPY-Y1 potentiator=5;NPY-Y1 agonist 2=-1;CNGC inh=5;Y2 agonist ctr=17*;S1P4 antag cf=59*;S1P1 antag=25
CN1CC=C(c2c[nH]c3ccccc23)CC1	-13	-2	36*	1	0	2	6	3
Clc1ccc(COC(Cn2ccnc2)c2ccc(Cl)cc2Cl)c(Cl)c1 (centres undefined)	-27	-63	23*	2	-12	16	30*	25*
C[C@H]1OC[C@@H](C[N+](C)(C)C)O1	-17	-70	44*	0	-15	6	36*	22*
Cc1cccc(N2CCN(CCc3ccccc3)CC2)c1C	-34	-14	23*	1	-22	8	5	8
COc1ccc2c(c1)c(C(=O)CN1CCN(C)CC1)c(C)n2Cc1ccccc1	-10	-111	25*	-1	-20	16	8	15
O=C(COC(=O)c1ccc(O)cc1)Nc1ccc(Cl)cc1C(=O)c1ccccc1	-9	-44	17	2	-7	19*	nt	nt	NPY1 antag ctr=12;NPY-Y2 ant conf=9
COc1cc(C=C2C(=O)NC(=O)NC2=O)ccc1OCc1ccc([N+](=O)[O-])cc1	-13	-9	1	-3	-2	nt	nt	nt
O=c1[nH]c(=O)n(Cc2ccco2)c(O)c1C=NCCN1CCNCC1	7	21	nt	-1	21	nt	nt	nt
CC(C)(C)NC(=S)N1CCn2cccc2C1c1cccnc1 (centres undefined)	4	2	-3	-1	5	nt	nt	nt
Cc1ccc(N2CCN(CCc3ccccc3)CC2)cc1	-13	-14	-1	1	-1	0	nt	nt
O=c1[nH]c(=O)n(-c2ccc(Br)cc2)c(O)c1C=NCCN1CCCCC1	5	4	nt	-2	-2	nt	nt	nt
c1ccc(CCNCc2ccccc2)cc1	-1	-1	5	1	-1	0	nt	nt
O=C(N/N=C/c1c(O)n(-c2cccc3ccccc23)c(=O)[nH]c1=O)c1ccncc1	-13	-20	nt	-1	-13	nt	nt	nt
CP(=O)(Nc1ccccc1)C(Cl)(Cl)Cl (centres undefined)	-5	-15	0	-2	8	nt	nt	nt

Screens as filed in PubChem BioAssay.
